Results reported in ChEMBL document CHEMBL4665785 (J Med Chem, 2020).
Active and inactive are the calls of the source. The calls are words filed in the database; no cut-off is given here.

How the values were obtained:
Cathepsin S [1] = molecular target: T1, Cathepsin S (Homo sapiens, UniProt P25774); assay: Inhibition of Cathepsin S in human Raji cells assessed as increase in Lip10 accumulation after 24 hrs by SDS-PAGE analysis; type: cell-based
Outline: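 Human Raji cells, an antigen-presenting B-lymphocyte line, used for the target-engagement read-out. Inhibition is scored as intracellular accumulation of the CatS substrate Lip10, the invariant-chain-derived propeptide.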

Cathepsin S [2] = molecular target: T1, Cathepsin S; assay: Inhibition of recombinant human Cathepsin S expressed in baculovirus infected insect cells using Z-VVR-AMC as substrate preincubated for 15 mins followed by substrate addition and measured after 10 mins by fluorescence assay
[3] = Permeability across apical to basal side in human Caco-2 cells at 1 uM measured up to 120 min by LC-MS analysis; type: ADME, cell-based; conditions: time <= 120, dose 1 µM, read-out: permeability
[4] = molecular target: T2, Cathepsin K (Homo sapiens) (UniProt P43235); assay: Inhibition of recombinant human Cathepsin K expressed in baculovirus infected insect cells using Z-FR-AMC as substrate up to 100 uM preincubated for 15 mins followed by substrate addition and measured after 10 mins by fluorescence assay relative to control; conditions: time 25.0 min
T2 sequence (whole entry): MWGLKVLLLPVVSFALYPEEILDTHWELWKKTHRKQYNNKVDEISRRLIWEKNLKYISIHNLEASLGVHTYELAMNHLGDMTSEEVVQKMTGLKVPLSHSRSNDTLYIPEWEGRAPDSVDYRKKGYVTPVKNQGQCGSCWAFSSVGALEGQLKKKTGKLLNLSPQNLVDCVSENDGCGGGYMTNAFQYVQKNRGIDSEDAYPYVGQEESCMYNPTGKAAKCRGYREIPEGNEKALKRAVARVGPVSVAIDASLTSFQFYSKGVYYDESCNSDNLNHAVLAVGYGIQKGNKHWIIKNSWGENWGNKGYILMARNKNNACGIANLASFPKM

[5] = molecular target: Procathepsin L (Homo sapiens) (UniProt P07711); assay: Inhibition of human liver Cathepsin L using Z-VVR-AMC as substrate at 10 uM preincubated for 15 mins followed by substrate addition and measured after 10 mins by fluorescence assay relative to control; conditions: time 25.0 min
Homo sapiens [6] = species on record: Homo sapiens; assay: Selectivity ratio of inhibition of human liver Cathepsin L to inhibition of recombinant human Cathepsin S
Homo sapiens [7] = species on record: Homo sapiens; assay: Selectivity ratio of inhibition of human liver Cathepsin B to inhibition of recombinant human Cathepsin S
[8] = molecular target: T2, Cathepsin K (Homo sapiens); assay: Inhibition of recombinant human Cathepsin K expressed in baculovirus infected insect cells using Z-FR-AMC as substrate at 10 uM preincubated for 15 mins followed by substrate addition and measured after 10 mins by fluorescence assay relative to control; conditions: time 25.0 min
[9] = molecular target: Cathepsin B (Homo sapiens) (UniProt P07858); assay: Inhibition of human liver Cathepsin B using Z-VVR-AMC as substrate at 10 uM preincubated for 15 mins followed by substrate addition and measured after 10 mins by fluorescence assay relative to control; conditions: time 25.0 min
Homo sapiens [10] = species on record: Homo sapiens; assay: Selectivity ratio of inhibition of recombinant human Cathepsin K to inhibition of recombinant human Cathepsin S

T1 sequence (P25774 whole entry): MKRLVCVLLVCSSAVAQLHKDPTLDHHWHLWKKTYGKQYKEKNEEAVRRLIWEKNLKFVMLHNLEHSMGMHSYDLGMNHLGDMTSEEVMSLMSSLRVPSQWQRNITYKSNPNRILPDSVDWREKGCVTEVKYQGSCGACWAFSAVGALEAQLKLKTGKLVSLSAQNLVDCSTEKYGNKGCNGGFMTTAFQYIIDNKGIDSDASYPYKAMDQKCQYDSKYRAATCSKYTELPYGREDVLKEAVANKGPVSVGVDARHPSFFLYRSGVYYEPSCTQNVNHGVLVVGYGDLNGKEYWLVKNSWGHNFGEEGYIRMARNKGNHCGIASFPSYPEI
Sequence of Procathepsin L (Homo sapiens) (P07711 114-333 limits assumed): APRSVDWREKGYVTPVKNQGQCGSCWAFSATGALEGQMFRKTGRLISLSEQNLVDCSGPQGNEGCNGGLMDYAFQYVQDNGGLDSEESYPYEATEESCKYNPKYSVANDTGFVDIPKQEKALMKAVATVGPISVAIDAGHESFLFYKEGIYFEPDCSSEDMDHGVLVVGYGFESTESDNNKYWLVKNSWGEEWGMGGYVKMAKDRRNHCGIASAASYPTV

SMILES: N#CC1(NC(=O)[C@H](CS(=O)(=O)N2CCN(c3ccccn3)CC2)NC(=O)Cc2cccs2)CC1
- EC50 (Cathepsin S [1]): 1100 nM
- Ki (Cathepsin S [2]): 0.2 nM
- Papp A→B at 2 h, 1 µM [3]: 0.4 ×10⁻⁶ cm/s

SMILES: N#CC1(NC(=O)[C@H](CS(=O)(=O)C[C@H]2CCC(=O)N2)N[C@@H](c2ccc(F)cc2)C(F)(F)F)CC1
- Ki (Cathepsin S [2]): ≤ 100 nM

SMILES: N#CC1(NC(=O)[C@@H](Cc2ccccc2)CS(=O)(=O)N2CCN(c3ccccn3)CC2)CC1
- Ki (Cathepsin S [2]): 290 nM

SMILES: CNC(=O)CCS(=O)(=O)N1CCN(c2ccc3nncn3n2)CC1
- Ki (Cathepsin S [2]): 700 nM
- inhibition [4]: inactive

SMILES: N#CC1(NC(=O)CCS(=O)(=O)N2CCN(c3ccccn3)CC2)CC1
- Ki (Cathepsin S [2]): 800 nM

SMILES: N#CC1(NC(=O)[C@H](CS(=O)(=O)N2CCN(c3ccccn3)CC2)Nc2cccnc2)CC1
- Ki (Cathepsin S [2]): 0.25 nM
- Papp A→B at 2 h, 1 µM [3]: 0.33 ×10⁻⁶ cm/s

SMILES: Cc1cc(CC(=O)N[C@@H](CS(=O)(=O)N2CCN(c3ccccn3)CC2)C(=O)NC2(C#N)CC2)on1
- inhibition [5]: < 26%
- Ki (Cathepsin S [2]): 0.345 nM
- Selectivity ratio (Homo sapiens [6]): > 30000
- Selectivity ratio (Homo sapiens [7]): > 30000
- inhibition [8]: < 16%
- inhibition [9]: < 8%
- Selectivity ratio (Homo sapiens [10]): > 30000
